ChEMBL document CHEMBL1145482, “Acquired echinocandin resistance in a Candida krusei isolate due to modification of glucan synthase” (Antimicrob Agents Chemother, 2007)
In brackets after ≈: the same amount, converted by molar mass. *1 amine or outer side, *2 acyl side, *3 side chain or, on linkers, in order; H or OH if unused. Where a SMILES comes first, the peptide text is derived from it. Bridges are numbered along the chain shown (N, C = ends). [ ]: non-standard residue; d: D form. The star is where a group is joined. hTyr(3S-OH,4S-OH,3'-OSO3H) = N[C@H](C(=O)O)[C@H](O)[C@@H](O)c1ccc(O)c(OS(=O)(=O)O)c1; pTerphenylCO(4''-OnC5H11) = CCCCCOc1ccc(-c2ccc(-c3ccc(C(=O)*)cc3)cc2)cc1; Orn(4R-OH,5R-OH) = O=C([C@H](C[C@@H](O)[C@@H](O)N[*:3])N[*:1])[*:2]; hTyr(3S-OH,4S-OH) = N[C@H](C(=O)O)[C@H](O)[C@@H](O)c1ccc(O)cc1; Pro(3S-OH,4S-Me) = C[C@H]1CN[C@H](C(=O)O)[C@H]1O; X1 = CCCCCOc1ccc(-c2cc(-c3ccc(C(=O)*)cc3)no2)cc1; Gln(3R-OH) = NC(=O)C[C@@H](O)[C@H](N)C(=O)O; Hyp = O=C(O)[C@@H]1C[C@@H](O)CN1

Key:
[1] = tested on: Pichia kudriavzevii; test: Antifungal activity against FKS1 T2080K mutation containing Candida krusei 100 isolate from acute myelogenous leukemia patient by broth microdilution method; assay type: functional
[2] = tested on: Pichia kudriavzevii; test: Antifungal activity against Candida krusei 98 isolate from acute myelogenous leukemia patient by broth microdilution method; assay type: functional
[3] = tested on: Pichia kudriavzevii; test: Ratio of MIC of FKS1 T2080K mutation containing Candida krusei 100 isolate to MIC of Candida krusei 98 isolate from acute myelogenous leukemia patient by broth microdilution method; assay type: functional
[4] = target: 1,3-beta-D-glucan synthase subunit (Pichia kudriavzevii, UniProt Q4U2W2); test: Inhibition of FKS1 from Candida krusei 98 isolate
Chain of 1,3-beta-D-glucan synthase subunit (Pichia kudriavzevii, UniProt Q4U2W2) (Q4U2W2 whole entry): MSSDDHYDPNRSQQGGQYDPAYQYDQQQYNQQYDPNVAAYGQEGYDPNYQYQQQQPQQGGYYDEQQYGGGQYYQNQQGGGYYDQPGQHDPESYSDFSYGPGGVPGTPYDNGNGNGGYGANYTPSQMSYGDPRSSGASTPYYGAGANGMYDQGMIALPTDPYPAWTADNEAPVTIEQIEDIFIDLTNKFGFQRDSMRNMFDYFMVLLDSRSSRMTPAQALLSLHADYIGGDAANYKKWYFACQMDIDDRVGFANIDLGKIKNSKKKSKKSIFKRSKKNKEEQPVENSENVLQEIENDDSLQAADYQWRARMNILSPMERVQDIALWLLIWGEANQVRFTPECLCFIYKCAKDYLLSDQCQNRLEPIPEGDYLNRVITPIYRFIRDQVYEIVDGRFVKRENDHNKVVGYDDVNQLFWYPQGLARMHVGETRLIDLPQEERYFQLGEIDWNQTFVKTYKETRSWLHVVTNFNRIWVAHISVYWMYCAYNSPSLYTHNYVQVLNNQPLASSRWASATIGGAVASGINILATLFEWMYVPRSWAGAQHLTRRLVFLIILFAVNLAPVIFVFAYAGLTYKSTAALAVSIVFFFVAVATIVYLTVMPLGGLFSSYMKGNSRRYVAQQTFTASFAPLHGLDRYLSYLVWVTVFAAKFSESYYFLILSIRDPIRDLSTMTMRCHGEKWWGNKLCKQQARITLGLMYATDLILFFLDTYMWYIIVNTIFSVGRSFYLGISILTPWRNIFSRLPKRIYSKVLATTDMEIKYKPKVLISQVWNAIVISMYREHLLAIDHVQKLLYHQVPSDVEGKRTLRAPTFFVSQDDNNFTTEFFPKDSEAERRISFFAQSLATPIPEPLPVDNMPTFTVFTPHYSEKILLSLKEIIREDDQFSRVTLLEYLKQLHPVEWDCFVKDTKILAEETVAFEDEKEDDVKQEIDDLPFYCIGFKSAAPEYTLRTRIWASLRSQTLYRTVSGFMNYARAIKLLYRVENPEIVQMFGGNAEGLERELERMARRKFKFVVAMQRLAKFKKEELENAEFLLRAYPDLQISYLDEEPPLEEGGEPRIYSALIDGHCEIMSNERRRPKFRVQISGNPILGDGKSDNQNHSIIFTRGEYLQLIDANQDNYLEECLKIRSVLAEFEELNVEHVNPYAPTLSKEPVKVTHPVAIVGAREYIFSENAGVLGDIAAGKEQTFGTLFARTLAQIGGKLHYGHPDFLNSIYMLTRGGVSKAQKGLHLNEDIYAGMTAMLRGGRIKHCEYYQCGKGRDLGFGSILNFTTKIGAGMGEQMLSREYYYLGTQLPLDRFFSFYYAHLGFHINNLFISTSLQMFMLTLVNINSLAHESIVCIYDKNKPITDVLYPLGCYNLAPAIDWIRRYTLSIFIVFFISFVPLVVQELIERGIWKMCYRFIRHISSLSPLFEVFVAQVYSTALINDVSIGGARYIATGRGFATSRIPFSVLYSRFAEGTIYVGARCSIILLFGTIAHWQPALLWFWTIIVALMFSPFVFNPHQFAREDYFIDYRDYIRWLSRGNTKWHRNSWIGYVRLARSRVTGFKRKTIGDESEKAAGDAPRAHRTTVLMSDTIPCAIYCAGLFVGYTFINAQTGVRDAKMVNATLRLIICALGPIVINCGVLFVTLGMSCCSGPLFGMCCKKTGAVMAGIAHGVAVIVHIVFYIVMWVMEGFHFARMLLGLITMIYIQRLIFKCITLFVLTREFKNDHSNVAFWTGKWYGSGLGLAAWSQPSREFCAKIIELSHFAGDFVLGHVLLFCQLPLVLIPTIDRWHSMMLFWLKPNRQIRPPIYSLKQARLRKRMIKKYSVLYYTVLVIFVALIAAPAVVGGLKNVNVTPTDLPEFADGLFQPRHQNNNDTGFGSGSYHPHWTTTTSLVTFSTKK
In short: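 Glucan synthase enzyme complex isolated from the pretreatment clinical strain Ck-98 and titrated with the echinocandin. Inhibition curves were fitted with a sigmoidal variable-slope dose-response model to give IC50 in ng/ml.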

[5] = target: 1,3-beta-D-glucan synthase subunit (Pichia kudriavzevii, UniProt Q4U2W2, F655C); test: Inhibition of FKS1 T2080K mutant from Candida krusei 100 isolate
Chain of 1,3-beta-D-glucan synthase subunit (Pichia kudriavzevii, UniProt Q4U2W2, F655C) (Q4U2W2 entry or part of it F655C): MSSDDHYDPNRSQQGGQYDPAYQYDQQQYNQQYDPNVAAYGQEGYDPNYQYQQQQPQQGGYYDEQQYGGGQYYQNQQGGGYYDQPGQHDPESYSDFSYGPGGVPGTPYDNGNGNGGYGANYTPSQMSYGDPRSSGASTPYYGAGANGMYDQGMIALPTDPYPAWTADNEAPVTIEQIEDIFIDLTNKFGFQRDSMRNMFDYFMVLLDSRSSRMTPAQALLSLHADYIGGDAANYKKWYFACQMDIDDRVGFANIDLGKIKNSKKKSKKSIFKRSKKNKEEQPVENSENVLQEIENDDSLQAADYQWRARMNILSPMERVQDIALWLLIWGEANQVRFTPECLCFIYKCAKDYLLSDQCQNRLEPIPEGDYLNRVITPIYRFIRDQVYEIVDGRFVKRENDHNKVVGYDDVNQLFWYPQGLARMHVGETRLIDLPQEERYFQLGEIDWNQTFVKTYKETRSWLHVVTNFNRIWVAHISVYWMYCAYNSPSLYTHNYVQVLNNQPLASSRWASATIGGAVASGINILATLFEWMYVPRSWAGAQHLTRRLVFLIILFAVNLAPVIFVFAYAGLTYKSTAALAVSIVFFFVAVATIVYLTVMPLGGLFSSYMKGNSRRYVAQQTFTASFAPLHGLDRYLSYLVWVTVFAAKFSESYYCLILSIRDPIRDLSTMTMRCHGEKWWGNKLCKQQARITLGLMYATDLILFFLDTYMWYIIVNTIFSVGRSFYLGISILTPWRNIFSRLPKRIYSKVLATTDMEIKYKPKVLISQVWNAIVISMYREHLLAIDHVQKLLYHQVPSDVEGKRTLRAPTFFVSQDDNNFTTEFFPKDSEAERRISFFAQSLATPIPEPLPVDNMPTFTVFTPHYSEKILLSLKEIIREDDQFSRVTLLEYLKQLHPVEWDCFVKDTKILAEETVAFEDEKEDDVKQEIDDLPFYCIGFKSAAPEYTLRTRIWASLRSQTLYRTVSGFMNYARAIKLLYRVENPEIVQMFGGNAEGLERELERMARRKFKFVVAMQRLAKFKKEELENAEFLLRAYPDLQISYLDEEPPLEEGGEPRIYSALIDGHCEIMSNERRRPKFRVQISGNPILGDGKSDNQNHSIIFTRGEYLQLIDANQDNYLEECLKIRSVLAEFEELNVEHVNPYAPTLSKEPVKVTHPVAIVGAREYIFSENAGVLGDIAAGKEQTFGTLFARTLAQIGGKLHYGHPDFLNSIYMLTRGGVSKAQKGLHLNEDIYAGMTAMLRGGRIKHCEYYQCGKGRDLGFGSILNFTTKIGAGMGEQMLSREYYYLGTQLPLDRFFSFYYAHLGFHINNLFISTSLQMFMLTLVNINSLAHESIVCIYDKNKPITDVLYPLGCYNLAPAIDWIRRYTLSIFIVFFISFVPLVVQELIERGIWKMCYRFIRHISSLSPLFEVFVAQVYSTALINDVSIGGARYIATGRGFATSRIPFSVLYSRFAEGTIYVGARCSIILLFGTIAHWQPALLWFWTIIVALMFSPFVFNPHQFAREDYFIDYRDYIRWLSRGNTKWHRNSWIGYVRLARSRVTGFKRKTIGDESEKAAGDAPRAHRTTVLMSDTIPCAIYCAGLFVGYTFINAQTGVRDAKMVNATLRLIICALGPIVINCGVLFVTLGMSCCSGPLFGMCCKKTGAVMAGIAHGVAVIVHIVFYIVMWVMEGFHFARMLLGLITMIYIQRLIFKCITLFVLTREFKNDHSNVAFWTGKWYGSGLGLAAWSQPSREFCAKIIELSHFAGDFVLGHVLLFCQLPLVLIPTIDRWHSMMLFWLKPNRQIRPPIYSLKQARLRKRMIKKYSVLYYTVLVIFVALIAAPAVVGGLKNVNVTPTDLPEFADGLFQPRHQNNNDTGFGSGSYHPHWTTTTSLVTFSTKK
In short: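 Glucan synthase enzyme complex isolated from posttreatment strain Ck-100. Caspofungin titrated against the enzyme. Inhibition curve fitted with a two-site competition algorithm to give IC50 in ng/ml.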

| Structure (SMILES) | MIC [1] [µg/mL] | MIC [2] [µg/mL] | Ratio [3] | IC50 [4] [µM] | IC50 [5] [µM] |
| --- | --- | --- | --- | --- | --- |
| CCCCCOc1ccc(-c2cc(-c3ccc(C(=O)N[C@H]4C[C@@H](O)[C@@H](O)NC(=O)[C@@H]5[C@@H](O)[C@@H](C)CN5C(=O)[C@H]([C@H](O)CC(N)=O)NC(=O)[C@H]([C@H](O)[C@@H](O)c5ccc(O)c(OS(=O)(=O)O)c5)NC(=O)[C@@H]5C[C@@H](O)CN5C(=O)[C@H]([C@@H](C)O)NC4=O)cc3)no2)cc1 [MICAFUNGIN] (X1-[Orn(4R-OH,5R-OH)]T[Hyp][hTyr(3S-OH,4S-OH,3'-OSO3H)][Gln(3R-OH)][Pro(3S-OH,4S-Me)]; lactam 1-C) | 4 (≈ 3.15 µM) | 0.25 (≈ 0.197 µM) | 16 |  |  |
| CC[C@H](C)C[C@H](C)CCCCCCCCC(=O)N[C@H]1C[C@@H](O)[C@@H](NCCN)NC(=O)[C@@H]2[C@@H](O)CCN2C(=O)[C@H]([C@H](O)CCN)NC(=O)[C@H]([C@H](O)[C@@H](O)c2ccc(O)cc2)NC(=O)[C@@H]2C[C@@H](O)CN2C(=O)[C@H]([C@@H](C)O)NC1=O [CASPOFUNGIN] | 8 (≈ 7.32 µM) | 0.25 (≈ 0.229 µM) | 32 | 0.00622 | 3.61 |
| CCCCCOc1ccc(-c2ccc(-c3ccc(C(=O)N[C@H]4C[C@@H](O)[C@@H](O)NC(=O)[C@@H]5[C@@H](O)[C@@H](C)CN5C(=O)[C@H]([C@@H](C)O)NC(=O)[C@H]([C@H](O)[C@@H](O)c5ccc(O)cc5)NC(=O)[C@@H]5C[C@@H](O)CN5C(=O)[C@H]([C@@H](C)O)NC4=O)cc3)cc2)cc1 [ANIDULAFUNGIN] ({pTerphenylCO(4''-OnC5H11)}-[Orn(4R-OH,5R-OH)]T[Hyp][hTyr(3S-OH,4S-OH)]T[Pro(3S-OH,4S-Me)]; lactam 1-C) | 4 (≈ 3.51 µM) | 0.25 (≈ 0.219 µM) | 16 |  |  |
